Active and inactive are the calls of the source. No cut-off for these calls is given here.
Key:
MCF7 = experiment: Cytotoxicity against human MCF7 cells assessed as cell growth inhibition at 20 ug/ml after 72 hrs by sulforhodamine B assay; assay type: functional, cell-based
Summary of the method: (§1)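 Cells held in medium with 10% heat-inactivated FBS and penicillin/streptomycin/amphotericin B (Hepa1c1c7 in α-MEM; MCF-7 in MEME plus 10 mg/L insulin). Samples added in triplicate, 37 °C, 5% CO2, 72 h. Cells fixed with cold 20% TCA at 4 °C for 30 min, stained with 0.4% sulforhodamine B, dye dissolved in 10 mM Tris pH 10, OD read at 515 nm. Growth given as % of 10% aqueous DMSO control.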

[1] = biological target: T1, Prostaglandin G/H synthase 2 (Homo sapiens) (UniProt P35354); experiment: Inhibition of human COX2 assessed as PGE2 formation at 10 ug/ml by LC-MS-MS analysis
T1 sequence (whole entry): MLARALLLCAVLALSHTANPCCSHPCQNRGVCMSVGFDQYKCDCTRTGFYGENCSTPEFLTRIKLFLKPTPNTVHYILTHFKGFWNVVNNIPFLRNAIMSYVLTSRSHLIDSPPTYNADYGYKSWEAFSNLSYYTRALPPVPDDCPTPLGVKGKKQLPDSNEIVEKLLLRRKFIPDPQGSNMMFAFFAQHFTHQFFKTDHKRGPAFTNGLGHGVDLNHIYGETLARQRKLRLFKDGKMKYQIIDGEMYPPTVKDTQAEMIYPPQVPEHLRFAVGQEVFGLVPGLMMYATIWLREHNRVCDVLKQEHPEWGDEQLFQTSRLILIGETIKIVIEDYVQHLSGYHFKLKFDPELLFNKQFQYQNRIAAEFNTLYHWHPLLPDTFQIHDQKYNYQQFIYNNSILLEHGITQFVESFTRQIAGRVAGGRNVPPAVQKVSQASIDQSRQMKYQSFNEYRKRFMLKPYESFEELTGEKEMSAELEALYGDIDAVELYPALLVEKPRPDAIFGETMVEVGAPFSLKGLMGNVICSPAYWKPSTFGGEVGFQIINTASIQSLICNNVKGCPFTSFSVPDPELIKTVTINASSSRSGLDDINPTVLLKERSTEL
Summary of the method: (§2)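 COX-1 (ovine) or COX-2 (human), 0.2 µg, activated in Tris-HCl pH 8.0 with hematin (1 µM final) and L-epinephrine (2 mM final). Test solution preincubated 10 min at 37 °C. Reaction started with arachidonic acid (5 µM final), stopped with HCl after 2 min. d4-PGE2 added as internal standard and PGE2 extracted with […] for LC-MS.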

RAW264.7 = experiment: Inhibition of NO production in mouse RAW264.7 cells at 20 ug/ml after 30 mins by Griess assay; assay type: functional, cell-based; conditions: in the assay text read “after 24 hrs” for “after 30 mins”
Summary of the method: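 RAW 264.7 cells plated for 24 h. Compound in phenol red-free DMEM added 30 min before LPS (1 µg/mL), then 24 h incubation. Nitrite measured with Griess reagent (1% sulfanilamide, 0.1% N-(1-naphthyl)ethylenediamine in 2.5% H3PO4) at 540 nm, against an NaNO2 standard curve.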

[2] = biological target: T2, Prostaglandin G/H synthase 1 (Ovis aries) (UniProt P05979); experiment: Inhibition of ovine COX1 assessed as PGE2 formation at 10 ug/ml by LC-MS-MS analysis; summary of the method: as §2
T2 sequence (whole entry): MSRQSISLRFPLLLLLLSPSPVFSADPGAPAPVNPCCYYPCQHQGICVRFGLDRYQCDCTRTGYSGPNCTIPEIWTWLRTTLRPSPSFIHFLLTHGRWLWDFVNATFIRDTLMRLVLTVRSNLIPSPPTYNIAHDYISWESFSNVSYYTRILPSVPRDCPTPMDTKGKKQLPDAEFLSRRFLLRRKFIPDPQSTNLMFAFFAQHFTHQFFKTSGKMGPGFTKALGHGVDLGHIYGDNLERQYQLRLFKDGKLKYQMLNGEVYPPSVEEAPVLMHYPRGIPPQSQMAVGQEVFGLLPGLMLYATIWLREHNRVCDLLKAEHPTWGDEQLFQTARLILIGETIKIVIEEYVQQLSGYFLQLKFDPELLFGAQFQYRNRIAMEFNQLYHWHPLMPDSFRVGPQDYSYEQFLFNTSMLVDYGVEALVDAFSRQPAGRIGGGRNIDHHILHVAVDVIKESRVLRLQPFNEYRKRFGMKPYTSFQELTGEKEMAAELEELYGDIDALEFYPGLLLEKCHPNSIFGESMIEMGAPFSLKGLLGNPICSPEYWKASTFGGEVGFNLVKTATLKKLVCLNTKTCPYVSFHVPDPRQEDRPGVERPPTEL

[3] = Cytotoxicity against mouse Hepa-1c1c7 cells assessed as cell growth inhibition at 20 ug/ml after 72 hrs by sulforhodamine B assay; assay type: cell-based; conditions: hepa-1c1c7, 72 h; summary of the method: as §1
Aromatase = biological target: T3, Aromatase (Homo sapiens, UniProt P11511); experiment: Inhibition of aromatase preincubated with 2.6 mM NADP+ for 10 mins before substrate addition measured after 30 mins by fluorescence assay
T3 sequence (P11511 whole entry): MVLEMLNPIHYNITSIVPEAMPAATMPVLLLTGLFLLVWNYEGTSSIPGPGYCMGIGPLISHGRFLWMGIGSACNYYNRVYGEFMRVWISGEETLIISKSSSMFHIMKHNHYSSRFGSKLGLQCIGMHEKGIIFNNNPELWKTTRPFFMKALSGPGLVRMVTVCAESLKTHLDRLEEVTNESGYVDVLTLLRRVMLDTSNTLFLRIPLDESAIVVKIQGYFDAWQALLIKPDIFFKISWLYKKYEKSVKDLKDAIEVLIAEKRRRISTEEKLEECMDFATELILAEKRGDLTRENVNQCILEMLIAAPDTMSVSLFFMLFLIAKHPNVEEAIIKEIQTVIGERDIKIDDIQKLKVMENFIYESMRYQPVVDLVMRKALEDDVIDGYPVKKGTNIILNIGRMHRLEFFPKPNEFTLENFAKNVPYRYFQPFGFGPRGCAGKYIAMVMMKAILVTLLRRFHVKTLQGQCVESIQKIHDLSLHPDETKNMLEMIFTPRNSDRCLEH
Summary of the method: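 Compounds preincubated 10 min at 37 °C with NADPH-regenerating system (2.6 mM NADP+, 7.6 mM glucose 6-phosphate, G6PDH, MgCl2, albumin; 50 mM K phosphate pH 7.4). CYP19 with 0.4 µM dibenzylfluorescein then added for 30 min at 37 °C. Stopped with 2 N NaOH and held a further 2 h at 37 °C. Fluorescence read at ex 485/em 530. Five concentrations; three independent experiments in duplicate.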

[4] = Inhibition of TNF-alpha-induced NFkappaB activation in human HEK293 cells after 6 hrs by luciferase reporter gene assay; assay type: cell-based; conditions: HEK293, 6 h

COc1c(-c2ccc(O)c(O)c2)oc2cc(O[C@@H]3O[C@H](CO)[C@@H](O)[C@H](O)[C@H]3O)cc(O)c2c1=O [TRANSILIN]
Activity (MCF7): Not toxic
inhibition [1]: inactive
inhibition (RAW264.7): inactive
inhibition [2]: inactive
Activity [3]: Non-toxic

O=c1ccn([C@@H]2O[C@H](CO)[C@@H](O)[C@@H]2O)c(=O)[nH]1 [ARAURIDINE]
Activity (MCF7): Not toxic
inhibition [1]: inactive
inhibition (RAW264.7): inactive
inhibition [2]: inactive
Activity [3]: Non-toxic

O=C(/C=C/c1ccc(O)c(O)c1)O[C@H]1[C@H](O)[C@@H](CO)O[C@@H](OCCc2ccc(O)c(O)c2)[C@@H]1O[C@@H]1OC[C@](O)(CO)[C@H]1O
Activity (MCF7): Not toxic
inhibition [1]: inactive
inhibition (RAW264.7): inactive
IC50 (Aromatase): 26.8 µM
inhibition [2]: inactive
Activity [3]: Non-toxic

O=C(/C=C/c1ccc(O)c(O)c1)O[C@H]1[C@H](O)[C@@H](O[C@@H]2OC[C@](O)(CO)[C@H]2O)[C@H](OCCc2ccc(O)c(O)c2)O[C@@H]1CO [FUCATOSIDE A]
Activity (MCF7): Not toxic
inhibition [1]: inactive
inhibition (RAW264.7): inactive
inhibition [2]: inactive
Activity [3]: Non-toxic

COc1c(-c2ccc(O)cc2)oc2cc(O[C@@H]3O[C@H](CO[C@@H]4O[C@@H](CO)[C@H](O)[C@H]4O)[C@@H](O)[C@H](O)[C@H]3O)cc(O)c2c1=O
Activity (MCF7): Not toxic
inhibition [1]: inactive
inhibition (RAW264.7): inactive
inhibition [2]: inactive
Activity [3]: Non-toxic

COc1cc([C@@H](O)[C@@H](CO)Oc2ccc(/C=C/CO)cc2OC)ccc1O (relative stereo)
Activity (MCF7): Not toxic
inhibition [1]: inactive
inhibition (RAW264.7): inactive
inhibition [2]: inactive
Activity [3]: Non-toxic

O=c1c(O[C@@H]2O[C@H](CO)[C@@H](O)[C@H](O)[C@H]2O)c(-c2ccc(O)c(O)c2)oc2cc(O)cc(O)c12 [ISOQUERCETIN]
Activity (MCF7): Not toxic
inhibition [1]: inactive
inhibition (RAW264.7): inactive
inhibition [2]: inactive
Activity [3]: Non-toxic

Cc1ccc(S(=O)(=O)N[C@@H](Cc2ccccc2)C(=O)CCl)cc1 [TPCK]
IC50 [4]: 3.76 µM

COc1c(-c2ccc(O)c(O)c2)oc2cc(O[C@@H]3O[C@H](CO[C@@H]4O[C@@H](C)[C@H](O)[C@@H](O)[C@H]4O)[C@@H](O)[C@H](O)[C@H]3O)cc(O)c2c1=O
Activity (MCF7): Not toxic
inhibition [1]: inactive
inhibition (RAW264.7): inactive
inhibition [2]: inactive
Activity [3]: Non-toxic

COc1c(-c2ccc(O)cc2)oc2cc(O[C@@H]3O[C@H](CO)[C@@H](O)[C@H](O)[C@H]3O)cc(O)c2c1=O
Activity (MCF7): Not toxic
inhibition [1]: inactive
inhibition (RAW264.7): inactive
inhibition [2]: inactive
Activity [3]: Non-toxic

O=C(/C=C/c1ccc(O)c(O)c1)O[C@H]1[C@H](O)[C@@H](O[C@@H]2OC[C@](O)(CO)[C@H]2O)[C@H](OCCc2ccc(O)cc2)O[C@@H]1CO
Activity (MCF7): Not toxic
inhibition [1]: inactive
inhibition (RAW264.7): inactive
IC50 (Aromatase): 30.7 µM
inhibition [2]: inactive
Activity [3]: Non-toxic

O=C(/C=C/c1ccc(O)c(O)c1)OC[C@H]1O[C@@H](OCCc2ccc(O)c(O)c2)[C@H](O[C@@H]2OC[C@](O)(CO)[C@H]2O)[C@@H](O)[C@@H]1O
Activity (MCF7): Not toxic
inhibition [1]: inactive
inhibition (RAW264.7): inactive
IC50 (Aromatase): 32.3 µM
inhibition [2]: inactive
Activity [3]: Non-toxic

OC[C@H]1O[C@@H](OCCc2ccc(O)c(O)c2)[C@H](O)[C@@H](O)[C@@H]1O
Activity (MCF7): Not toxic
inhibition [1]: inactive
inhibition (RAW264.7): inactive
inhibition [2]: inactive
Activity [3]: Non-toxic

COc1c(-c2ccc(O)cc2)oc2cc(O[C@@H]3O[C@H](CO[C@@H]4O[C@@H](C)[C@H](O)[C@@H](O)[C@H]4O)[C@@H](O)[C@H](O)[C@H]3O)cc(O)c2c1=O
Activity (MCF7): Not toxic
inhibition [1]: inactive
inhibition (RAW264.7): inactive
inhibition [2]: inactive
Activity [3]: Non-toxic

O=C(/C=C/c1ccc(O)c(O)c1)O[C@H]1[C@H](O)[C@@H](CO)O[C@@H](OCCc2ccc(O)cc2)[C@@H]1O[C@@H]1OC[C@](O)(CO)[C@H]1O
Activity (MCF7): Not toxic
inhibition [1]: inactive
inhibition (RAW264.7): inactive
inhibition [2]: inactive
Activity [3]: Non-toxic

O=C(/C=C/c1ccc(O)c(O)c1)OC[C@H]1O[C@@H](OCCc2ccc(O)c(O)c2)[C@H](O)[C@@H](O)[C@@H]1O [CALCEOLARIOSIDE B]
Activity (MCF7): Not toxic
inhibition [1]: inactive
inhibition (RAW264.7): inactive
IC50 (Aromatase): 35.3 µM
inhibition [2]: inactive
Activity [3]: Non-toxic
